ChEMBL document CHEMBL1144441, “Identification of a novel cardenolide (2''-oxovoruscharin) from Calotropis procera and the hemisynthesis of novel derivatives displaying potent in vitro antitumor activities and high in vivo tolerance: structure-activity relationship analyses” (J Med Chem, 2005)

Key:
[1] = test system: BT-20; test: In vitro cytotoxic activity against human BT-20 cancer cell lines after 3 days of culture; assay type: functional
Procedure, shortened: (§1)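 MTT overall-growth panel across 57 human cancer lines. Cells were plated for 24 h at 10 000–40 000 cells/mL, depending on cell type. Drugs were given at nine concentrations, 10^-9 to 10^-5 M in semilog steps, for 3 days. Absorbance was read at 570 nm with a 630 nm reference, in sextuplicate. Surviving cells are expressed as % of untreated control (100%).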

[2] = test system: MIA PaCa-2; test: In vitro cytotoxic activity against human MiaPaca-2 cancer cell lines after 3 days of culture; assay type: functional; procedure, shortened: as §1
[3] = test system: WiDr; test: In vitro cytotoxic activity against human WiDr cancer cell lines after 3 days of culture; assay type: functional
Procedure, shortened: (§2)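 Human cancer cell lines, seeded 10 000–40 000 cells/mL and plated for 24 h, then exposed 72 h to nine drug concentrations from 10^-9 to 10^-5 M in semilog steps. Overall growth read by MTT reduction to formazan, absorbance at 570 nm (reference 630 nm). Sextuplicate wells; IC50 is the concentration reducing overall growth by 50% versus untreated control.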

[4] = test system: Hs-578T; test: In vitro cytotoxic activity against human Hs 578.T cancer cell lines after 3 days of culture; assay type: functional; procedure, shortened: as §1
[5] = test system: A-427; test: In vitro cytotoxic activity against human A427 cancer cell lines after 3 days of culture; assay type: functional; procedure, shortened: as §1
[6] = test system: 786-0; test: In vitro cytotoxic activity against human 786-O cancer cell lines after 3 days of culture; assay type: functional; procedure, shortened: as §1
[7] = test system: U373 MG; test: Concentration required for 50% growth inhibition of human U373 cancer cell lines after 3 days of culture; assay type: functional, cell-based, U-373MG ATCC; conditions: 72 h
Procedure, shortened: (§3)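 MTT overall-growth assay on the five lines. Cells were plated for 24 h at 10 000–40 000 cells/mL, depending on cell type. Nine concentrations from 10^-9 to 10^-5 M in semilog steps were applied for 72 h. Formazan was read at 570 nm against a 630 nm reference, in sextuplicate. IC50 = concentration reducing overall growth by 50% versus untreated control.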

[8] = test system: LoVo; test: Concentration required for 50% growth inhibition of human LoVo cancer cell lines after 3 days of culture; assay type: functional, cell-based; conditions: 72 h; procedure, shortened: as §3
[9] = In vitro cytotoxic activity against human […] cancer cell lines after 3 days of culture; assay type: functional; procedure, shortened: as §1
[10] = test system: LoVo; test: In vitro cytotoxic activity against human LoVo cancer cell lines after 3 days of culture; assay type: functional; procedure, shortened: as §1
[11] = In vitro cytotoxic activity against human Capan-2 cancer cell lines after 3 days of culture; assay type: functional; procedure, shortened: as §1
[12] = test system: LNCaP; test: In vitro cytotoxic activity against human LNCaP cancer cell lines after 3 days of culture; assay type: functional; procedure, shortened: as §1
[13] = test system: Mus musculus; test: Maximum tolerated dose after intraperitoneal administration in mouse (period of 28 days); assay type: functional
Procedure, shortened: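 Healthy, non-tumour-bearing B6D2F1 mice given one acute intraperitoneal dose, three mice per dose group, doses 5, 10, 20, 40, 80, 120 and 160 mg/kg. Survival and body weight followed for 28 days after injection. MTD is the highest single dose causing no deaths over the period.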

[14] = test system: T-24; test: In vitro cytotoxic activity against human T24 cancer cell lines after 3 days of culture; assay type: functional; procedure, shortened: as §2
[15] = In vitro cytotoxic activity against human SW948 cancer cell lines after 3 days of culture; assay type: functional; procedure, shortened: as §2
[16] = test system: ZR-75-1; test: In vitro cytotoxic activity against human ZR-75-1 cancer cell lines after 3 days of culture; assay type: functional; procedure, shortened: as §2
[17] = test system: Malme-3M; test: In vitro cytotoxic activity against human MALME-3M cancer cell lines after 3 days of culture; assay type: functional; procedure, shortened: as §1
[18] = test system: BXPC-3; test: In vitro cytotoxic activity against human BxPC-3 cancer cell lines after 3 days of culture; assay type: functional; procedure, shortened: as §1
[19] = test system: ACHN; test: In vitro cytotoxic activity against human ACHN cancer cell lines after 3 days of culture; assay type: functional; procedure, shortened: as §1
[20] = test system: T98G; test: In vitro cytotoxic activity against human T98G cancer cell lines after 3 days of culture; assay type: functional; procedure, shortened: as §2
[21] = In vitro cytotoxic activity against human MCF7HTB-22 cancer cell lines after 3 days of culture; assay type: functional; procedure, shortened: as §1
[22] = test system: HT1197; test: In vitro cytotoxic activity against human HT1197 cancer cell lines after 3 days of culture; assay type: functional; procedure, shortened: as §1
[23] = In vitro cytotoxic activity against human SK-UT-1B cancer cell lines after 3 days of culture; assay type: functional; procedure, shortened: as §2
[24] = test system: HT-29; test: In vitro cytotoxic activity against human HT-29 cancer cell lines after 3 days of culture; assay type: functional; procedure, shortened: as §1
[25] = test system: A549; test: Concentration required for 50% growth inhibition of human A549 cancer cell lines after 3 days of culture; assay type: functional, cell-based; conditions: A549, 72 h; procedure, shortened: as §3
[26] = target: Sodium/potassium-transporting ATPase subunit alpha-1 (Sus scrofa, UniProt P05024); test: In vitro inhibitory activity against porcine Na+/K+-ATPase
Procedure, shortened: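 Porcine cerebral cortex Na+/K+-ATPase (3 × 10-3 units), preincubated 30 min at 37 °C in 30 mM Tris-HCl pH 7.4, 5 mM MgCl2 with inhibitor (1 to 50 000 nM). ADP formation coupled via pyruvate kinase/lactate dehydrogenase, excess phosphoenolpyruvate, to NADH oxidation.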

[27] = test system: PC-3; test: In vitro cytotoxic activity against human PC-3 cancer cell lines after 3 days of culture; assay type: functional; procedure, shortened: as §1
[28] = test system: MDA-MB-231; test: In vitro cytotoxic activity against human MDA-MB-231 cancer cell lines after 3 days of culture; assay type: functional; procedure, shortened: as §1
[29] = test system: T47D; test: In vitro cytotoxic activity against human T-47D cancer cell lines after 3 days of culture; assay type: functional; procedure, shortened: as §2
[30] = test system: H4; test: In vitro cytotoxic activity against human H4 cancer cell lines after 3 days of culture; assay type: functional; procedure, shortened: as §1
[31] = In vitro cytotoxic activity against human 769-P cancer cell lines after 3 days of culture; assay type: functional; procedure, shortened: as §1
[32] = In vitro cytotoxic activity against human C32 cancer cell lines after 3 days of culture; assay type: functional; procedure, shortened: as §1
[33] = test system: CFPAC-1; test: In vitro cytotoxic activity against human CFPAC-1 cancer cell lines after 3 days of culture; assay type: functional; procedure, shortened: as §1
[34] = In vitro cytotoxic activity against human Su.86.86 cancer cell lines after 3 days of culture; assay type: functional; procedure, shortened: as §2
[35] = In vitro cytotoxic activity against human G361 cancer cell lines after 3 days of culture; assay type: functional; procedure, shortened: as §1
[36] = In vitro cytotoxic activity against human Hs 683 cancer cell lines after 3 days of culture; assay type: functional; procedure, shortened: as §1
[37] = test system: DU-145; test: In vitro cytotoxic activity against human DU145 cancer cell lines after 3 days of culture; assay type: functional; procedure, shortened: as §1
[38] = In vitro cytotoxic activity against human SK-LMS-1 cancer cell lines after 3 days of culture; assay type: functional; procedure, shortened: as §1
[39] = In vitro cytotoxic activity against human SW1783 cancer cell lines after 3 days of culture; assay type: functional; procedure, shortened: as §2
[40] = In vitro cytotoxic activity against human Detroit 562 cancer cell lines after 3 days of culture; assay type: functional; procedure, shortened: as §1
[41] = test system: MES-SA; test: In vitro cytotoxic activity against human MES-SA cancer cell lines after 3 days of culture; assay type: functional; procedure, shortened: as §1
[42] = test system: CAKI-2; test: In vitro cytotoxic activity against human CAKI-2 cancer cell lines after 3 days of culture; assay type: functional; procedure, shortened: as §1
[43] = test system: SK-MEL-28; test: In vitro cytotoxic activity against human SKMEL-28 cancer cell lines after 3 days of culture; assay type: functional; procedure, shortened: as §2
[44] = test system: A498; test: In vitro cytotoxic activity against human A-498 cancer cell lines after 3 days of culture; assay type: functional; procedure, shortened: as §1
[45] = In vitro cytotoxic activity against human Hs 766.T cancer cell lines after 3 days of culture; assay type: functional; procedure, shortened: as §1
[46] = test system: HCT-15; test: In vitro cytotoxic activity against human HCT-15 cancer cell lines after 3 days of culture; assay type: functional; procedure, shortened: as §1
[47] = In vitro cytotoxic activity against human AL-12T cancer cell lines after 3 days of culture; assay type: functional; procedure, shortened: as §1
[48] = test system: PANC-1; test: In vitro cytotoxic activity against human Panc-1 cancer cell lines after 3 days of culture; assay type: functional; procedure, shortened: as §1
[49] = test system: HCT-15; test: Concentration required for 50% growth inhibition of human HCT-15 cancer cell lines after 3 days of culture; assay type: functional, cell-based; conditions: HCT-15, 72 h; procedure, shortened: as §3
[50] = test system: FaDu; test: In vitro cytotoxic activity against human FaDu cancer cell lines after 3 days of culture; assay type: functional; procedure, shortened: as §1
[51] = In vitro cytotoxic activity against human Hs 729 cancer cell lines after 3 days of culture; assay type: functional; procedure, shortened: as §1
[52] = test system: A204; test: In vitro cytotoxic activity against human A204 cancer cell lines after 3 days of culture; assay type: functional; procedure, shortened: as §1
[53] = In vitro cytotoxic activity against human SW1088 cancer cell lines after 3 days of culture; assay type: functional; procedure, shortened: as §2
[54] = In vitro cytotoxic activity against human HT144 cancer cell lines after 3 days of culture; assay type: functional; procedure, shortened: as §1
[55] = Concentration required for 50% growth inhibition of human Hs 683 cancer cell lines after 3 days of culture; assay type: functional, cell-based; conditions: 72 h; procedure, shortened: as §3
[56] = test system: A549; test: In vitro cytotoxic activity against human A549 cancer cell lines after 3 days of culture; assay type: functional; procedure, shortened: as §1
[57] = test system: U-87 MG; test: In vitro cytotoxic activity against human U87MG cancer cell lines after 3 days of culture; assay type: functional, U-87MG ATCC; procedure, shortened: as §2
[58] = test system: HT-1080; test: In vitro cytotoxic activity against human HT1080 cancer cell lines after 3 days of culture; assay type: functional; procedure, shortened: as §1
[59] = test system: DLD-1; test: In vitro cytotoxic activity against human DLD-1 cancer cell lines after 3 days of culture; assay type: functional; procedure, shortened: as §1
[60] = test system: U373 MG; test: In vitro cytotoxic activity against human U-373MG cancer cell lines after 3 days of culture; assay type: functional, U-373MG ATCC; procedure, shortened: as §2
[61] = In vitro cytotoxic activity against human SCC-9 cancer cell lines after 3 days of culture; assay type: functional; procedure, shortened: as §1
[62] = In vitro cytotoxic activity against human Hs 174.T cancer cell lines after 3 days of culture; assay type: functional; procedure, shortened: as §1

Structure (SMILES): C[C@@H]1C[C@@]2(NC(=O)CS2)C2(O)O[C@@H]3C[C@@]4(CO)[C@@H](CC[C@@H]5[C@@H]4CC[C@]4(C)[C@@H](C6=CC(=O)OC6)CC[C@]54CO)C[C@H]3O[C@@H]2O1 (some centres not stated)
- Log IC50 [1]: -8.3
- Log IC50 [2]: -7.5
- Log IC50 [3]: -7.8
- Log IC50 [4]: -8.7
- Log IC50 [5]: -7.6
- Log IC50 [6]: -8.5
- IC50 [7]: 9 nM
- IC50 [8]: 10 nM
- Log IC50 [9]: -8.7
- Log IC50 [10]: -8
- Log IC50 [11]: -9
- Log IC50 [12]: -8.3
- MTD [13]: 80 mg/kg
- Log IC50 [14]: -8.6
- Log IC50 [15]: -7.4
- Log IC50 [16]: -7.4
- Log IC50 [17]: -6.4
- Log IC50 [18]: -7.7
- Log IC50 [19]: -8.2
- Log IC50 [20]: -8.2
- Log IC50 [21]: -8.4
- Log IC50 [22]: -7.1
- Log IC50 [23]: -7.5
- Log IC50 [24]: -7.8
- IC50 [25]: 8 nM
- IC50 [26]: 75 nM
- Log IC50 [27]: -8.1
- Log IC50 [28]: -8
- Log IC50 [29]: -8.4
- Log IC50 [30]: -7.5
- Log IC50 [31]: -8.3
- Log IC50 [32]: -7.7
- Log IC50 [33]: -7.2
- Log IC50 [34]: -8.6
- Log IC50 [35]: -8.1
- Log IC50 [36]: -8.6
- Log IC50 [37]: -8.7
- Log IC50 [38]: -8
- Log IC50 [39]: -7.7
- Log IC50 [40]: -8.3
- Log IC50 [41]: -7.8
- Log IC50 [42]: -8.3
- Log IC50 [43]: -7.4
- Log IC50 [44]: -8.2
- Log IC50 [45]: -7.4
- Log IC50 [46]: -7.6
- Log IC50 [47]: -8.1
- Log IC50 [48]: -8.3
- IC50 [49]: 24 nM
- Log IC50 [50]: -8.1
- Log IC50 [51]: -7.5
- Log IC50 [52]: -8.2
- Log IC50 [53]: -7
- Log IC50 [54]: -7.6
- IC50 [55]: 3 nM
- Log IC50 [56]: -8.1
- Log IC50 [57]: -8.6
- Log IC50 [58]: -7.4
- Log IC50 [59]: -7.4
- Log IC50 [60]: -8.1
- Log IC50 [61]: -7.4
- Log IC50 [62]: -7.4
